Each structure is given as a SMILES string.

Experiment [1] has as its target T1, Mu-type opioid receptor (Cavia porcellus, UniProt P97266). Put plainly: (§1) Binding affinity to displace radioligand [3H]DAMGO on Opioid receptor mu 1 in guinea pig membranes. The format is cell membranes.
The target of experiment [2] is Kappa-type opioid receptor (Cavia porcellus, UniProt P41144). Nature of the experiment: Binding affinity to displace radioligand [3H]U-69593 on Opioid receptor kappa 1 in guinea pig membranes. The format is cell membranes.
A short description of experiment [3]: Inhibition of adenylyl cyclase activity in membranes of the human SH-SY5Y neuroblastoma cell line. The format is functional, cell-based. Details: concentration or dose not given beside the values. To be noted: concentration not given here. In outline:
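SH-SY5Y membranes (50 µg protein) incubated 15 min at 30 °C with compound at 10 µM final. The mix held 20 mM HEPES pH 7.4, creatine phosphokinase/phosphocreatine, 1 mM phenanthroline, 60 µM IBMX, 0.1 mM GTP and 0.1 mM ATP. Stopped with perchloric acid and neutralized. cAMP measured by [3H]cAMP kit. Reported as % inhibition of basal activity, duplicate, repeated at least three times.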

Experiment [4] deals with T1, Mu-type opioid receptor. The experiment is described as §1. It counts as cell membranes. Put shortly:
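Guinea pig brain membranes (500 µg protein) incubated with 12 concentrations of compound and 0.25 nM [3H]DAMGO in 50 mM Tris-HCl pH 7.5, 25 °C, 60 min. Nonspecific binding with 10 µM naloxone. Filtration, washes in cold Tris, scintillation counting. IC50 by log-probit least-squares fit, converted to Ki (Cheng-Prusoff). At least three experiments in triplicate, mean ± SE.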
This is another data set of the same source.

Experiment [5] can be described thus: Binding affinity to displace radioligand [3H]naltrindole on Opioid receptor delta 1 in guinea pig membranes.

T1 sequence (P97266 whole entry): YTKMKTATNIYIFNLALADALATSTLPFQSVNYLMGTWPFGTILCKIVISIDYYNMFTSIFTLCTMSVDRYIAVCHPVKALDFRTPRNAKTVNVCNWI
Kappa-type opioid receptor, sequence (P41144 whole entry): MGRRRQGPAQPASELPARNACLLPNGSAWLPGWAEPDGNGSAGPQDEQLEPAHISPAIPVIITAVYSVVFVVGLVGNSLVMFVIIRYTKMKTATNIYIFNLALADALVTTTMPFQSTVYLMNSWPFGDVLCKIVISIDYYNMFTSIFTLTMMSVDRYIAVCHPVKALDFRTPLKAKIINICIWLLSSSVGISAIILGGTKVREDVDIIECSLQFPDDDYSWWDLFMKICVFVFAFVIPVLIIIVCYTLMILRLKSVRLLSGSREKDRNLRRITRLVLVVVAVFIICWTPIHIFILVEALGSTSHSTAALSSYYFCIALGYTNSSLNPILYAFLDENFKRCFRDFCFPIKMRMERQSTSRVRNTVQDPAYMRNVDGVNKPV

One may read the Ki as a dissociation constant, usually derived from enzyme kinetics or from competition with a known ligand. On to `C[C@H]1[C@H]2Cc3ccc(N)cc3[C@@]1(C)CCN2CC1CC1`, for which the Ki at Mu-type opioid receptor [1] is 1.8 nM; in experiment [2], 1.2 nM.
For orientation: inhibition means how much of the control response was suppressed. As to `CN1CC[C@]23c4c5ccc(NCc6ccccc6)c4O[C@H]2[C@@H](O)C=C[C@H]3[C@H]1C5`, the values for the Ki (at Mu-type opioid receptor [1]; in experiment [2]) were 33 nM and 3400 nM, respectively. Further, the inhibition in experiment [3] turned out to be 17%.
The matching figures for `CN(C)c1ccc2c3c1O[C@H]1[C@@H](O)C=C[C@H]4[C@@H](C2)N(C)CC[C@@]341`: 240 nM, 290 nM and 13%.
For `CN1CC[C@]23c4c5ccc(N)c4O[C@H]2[C@@H](O)C=C[C@H]3[C@H]1C5`, the inhibition constant (Ki) in experiment [2] is 740 nM; at Mu-type opioid receptor [4], 53 nM. In experiment [3], this compound had an inhibition of 26%.
`C[C@H]1[C@H]2Cc3ccc(Nc4ccccc4)cc3[C@@]1(C)CCN2CC1CC1`: the affinity in experiment [5] corresponds to a Ki of 5.2 nM.
Consider `CN1CC[C@]23c4c5ccc(Nc6ccccc6)c4O[C@H]2[C@@H](O)C=C[C@H]3[C@H]1C5`, for which the Ki on Mu-type opioid receptor [1] amounted to 59 nM; in experiment [2] it was 240 nM. For the same compound, the inhibition in experiment [3] was 44%.
`CNc1ccc2c3c1O[C@H]1[C@@H](O)C=C[C@H]4[C@@H](C2)N(C)CC[C@@]341`: the inhibition constant Ki worked out at 63 nM at Mu-type opioid receptor [1] and 2800 nM in experiment [2]. Further, the inhibition in experiment [3] was determined as 29%.
For the compound `C[C@@H](NC(=O)[C@@H](N)Cc1ccc(O)cc1)C(=O)NCC(=O)N(C)[C@@H](Cc1ccccc1)C(=O)NCCO`, the inhibition in experiment [3] was 58%.

The values are drawn from ChEMBL document CHEMBL1133652, “Selective protection and functionalization of morphine: synthesis and opioid receptor binding properties of 3-amino-3-desoxymorphine derivatives” (J Med Chem, 2000).
